Experimental data: ChEMBL document CHEMBL1147245, “Chemistry of renieramycins. Part 3.(1) isolation and structure of stabilized renieramycin type derivatives possessing antitumor activity from Thai sponge Xestospongia species, pretreated with potassium cyanide” (J Nat Prod, 2003)

What was measured:
Format in all cases: functional, cell-based
HCT-116 = assay: Cytotoxicity against human HCT116 cells after 4 days; conditions: HCT-116, 96 h
Summary of the method: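 HCT116 cells seeded as single-cell suspension at 2×10^3 cells/well onto serially diluted compounds, cultured 4 days; growth read with a cell counting kit. IC50 taken as concentration giving 50% growth inhibition relative to untreated control.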

QG-56 = assay: Cytotoxicity against human QG56 cells after 4 days; conditions: QG-56, 96 h
NCI-H460 = assay: Cytotoxicity against human NCI-H460 cells after 4 days; conditions: NCI-H460, 96 h
DLD-1 = assay: Cytotoxicity against human DLD1 cells after 4 days; conditions: DLD-1, 96 h

SMILES	IC50 (HCT-116) [nM]	IC50 (QG-56) [nM]	IC50 (NCI-H460) [nM]	IC50 (DLD-1) [nM]
COc1cc2c(cc1O)CCN[C@]21CS[C@@H]2c3c(OC(C)=O)c(C)c4c(c3[C@H](COC1=O)N1[C@@H]2[C@H]2c3c(cc(C)c(OC)c3O)C[C@@H]([C@@H]1C#N)N2C)OCO4 [ECTEINASCIDIN 770]	1.2	3.9	0.64	2.4
C/C=C(/C)C(=O)OC[C@H]1C2=C(C[C@H]3[C@H]4C5=C(C[C@@H]([C@H](C#N)N13)N4C)C(=O)C(C)=C(OC)C5=O)C(=O)C(C)=C(OC)C2=O [RENIERAMYCIN M]	7.9	19	5.9	9.6
C/C=C(/C)C(=O)OC[C@H]1C2=C(C[C@H]3[C@H]4c5c(O)c(OC)c(C)c(O)c5[C@H](O)[C@@H]([C@H](C#N)N13)N4C)C(=O)C(C)=C(OC)C2=O [RENIERAMYCIN N]	5.6	11	6.7	5.7
C/C=C(/C)C(=O)OC[C@H]1C2=C(C[C@H]3[C@H]4C5=C(C(=O)C(C)=C(OC)C5=O)[C@H](O)[C@@H]([C@H](C#N)N13)N4C)C(=O)C(C)=C(OC)C2=O [RENIERAMYCIN O]	28	40		
COC1=C(C)C(=O)C2=C(C1=O)[C@@H]1[C@@H]3CC4=C(C(=O)C(OC)=C(C)C4=O)[C@H](CNC(=O)C(C)=O)N3[C@@H](C#N)[C@H](C2)N1C [SAFRAMYCIN A]	0.4	5.5	2.1	0.6
